Source: BindingDB's records for doi:10.1021/acs.jmedchem.0c00522 (Leiden University & Oncode Institute, 2020)

Assays:
[1] = molecular target: T1, Phospholipase A and acyltransferase 2 (Homo sapiens, UniProt Q9NWW9); assay: Inhibition of full-length C-terminal FLAG-tagged human PLAAT2 expressed in HEK293T cell lysate preincubated for 30 mins followed by MB064 addition and measured after 20 mins by SDS-PAGE based ABPP analysis
T1 sequence (Q9NWW9 whole entry): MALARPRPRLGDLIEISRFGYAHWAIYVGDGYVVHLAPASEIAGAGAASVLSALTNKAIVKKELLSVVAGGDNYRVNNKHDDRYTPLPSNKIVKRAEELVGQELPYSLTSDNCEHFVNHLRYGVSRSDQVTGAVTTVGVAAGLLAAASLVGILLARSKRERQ
Procedure, shortened: (§1)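 Dose–response competitive ABPP on cytosol only, from HEK293T overexpressing FLAG-tagged PLAAT. Inhibitor 30 min rt, then MB064 20 min rt. PLAAT2 0.25 μg/μL with 250 nM probe; PLAAT3 0.5 μg/μL with 250 nM; PLAAT4 and PLAAT5 1 μg/μL with 500 nM. Fluorescence normalized to Coomassie. IC50 from curves, reported as pIC50 ± SEM, n = 3.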

[2] = molecular target: T2, Phospholipase A and acyltransferase 5 (Homo sapiens, UniProt Q96KN8); assay: Inhibition of full-length C-terminal FLAG-tagged human PLAAT5 expressed in HEK293T cell lysate preincubated for 30 mins followed by MB064 addition and measured after 20 mins by SDS-PAGE based ABPP analysis; procedure, shortened: as §1
T2 sequence (Q96KN8 whole entry): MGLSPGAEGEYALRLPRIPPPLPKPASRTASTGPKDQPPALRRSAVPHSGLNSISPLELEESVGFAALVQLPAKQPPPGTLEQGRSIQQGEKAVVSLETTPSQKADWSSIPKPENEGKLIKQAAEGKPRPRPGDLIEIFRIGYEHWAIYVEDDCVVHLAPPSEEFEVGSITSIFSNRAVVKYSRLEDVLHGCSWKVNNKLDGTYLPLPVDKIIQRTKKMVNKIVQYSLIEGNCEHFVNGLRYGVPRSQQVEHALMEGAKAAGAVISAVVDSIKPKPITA

Row | SMILES | IC50 [1] | IC50 [2]
1 | O=C(CCc1ccc(Cl)cc1)C(=O)NCCc1ccccc1 | 631 nM | 398 nM
2 | O=C(CCCc1ccccc1)C(=O)NCCc1ccc(Oc2ccc(C(F)(F)F)cn2)cc1 | 158 nM | –
